# Compound activity (PubChem)
# Only some compounds are listed: those with a hit (about 3.3% of all), similar ones and a draw of the others.
# FGF22 binding = FGF22 (human) thermal shift binding; Q9HCT0; activity (Tm shift, normalised), % at 9.99 µM; 1.5% of 340,000 active; recombinant FGF22 thermal shift, SYPRO orange fluorescence; percent of sucrose octasulfate shift, DMSO zero; AID 651658;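 active means mean Tm shift, scaled 0 neutral to 100 positive control, at about 1.3% or above, every replicate too, limit read from the data; inconclusive means no clear call, values can overlap the other calls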
# Target sequence (Q9HCT0 whole entry, looked up): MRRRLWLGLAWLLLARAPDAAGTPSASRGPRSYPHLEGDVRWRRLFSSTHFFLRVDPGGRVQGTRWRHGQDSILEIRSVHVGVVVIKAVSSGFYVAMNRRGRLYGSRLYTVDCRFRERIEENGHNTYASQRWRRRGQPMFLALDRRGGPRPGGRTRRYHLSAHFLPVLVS
# E-sel inducer = E-selectin induction on HUVECs; P16581; activation, % at 7.58 µM; HUVEC E-selectin immunofluorescence imaging; normalized: neutral wells 0, TNF-alpha wells 100; 0.37% of 260,000 active;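 active means mean E-selectin-positive cell signal at least 10% of the positive control, reached in at least 60% of replicates, without over 20% cell loss; inconclusive means no rule given, readout overlaps actives, possibly toxicity-flagged; inactive means the rest, including those meeting only one limit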
#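 Test system – human umbilical vein endothelial cells (HUVEC), E-selectin induction · Input – 3,000 HUVEC seeded per well · Buffer or medium – EGM-2, gelatin · Compound dosing – single-point compound dose · Detection – immunofluorescence imaging · Measure – percent E-selectin-positive cells · Controls – TNF-alpha high, DMSO low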
# DENV2 CPE rescue = protects cells from dengue virus 2 cytopathic effect; DENV2-infected cells, cytopathic effect rescue, plate reader; CPE inhibition, % at 9.99 µM; 1.7% of 350,000 active; in the data active means CPE inhibition above about 20%, passing the limit was not always enough; inconclusive means no clear call, values can overlap the other calls; tested in BHK-21 cells;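 further: 0% = median of neutral control wells and 100% = median of positive control wells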
# C2C12 statin = protects C2C12 myotubes from simvastatin toxicity. ATP luminescence, 48 h; scaled: DMSO 0, geranylgeraniol control 100. rescue of ATP level, % at 7.49 µM. AID 602340. 0.78% of 330,000 active;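 active means mean ATP rescue above about 67%, or every replicate alone reaching that limit, limit read from the data, passing the limit was not always enough; inconclusive means no clear call, values can overlap the other calls; inactive means mean under the limit and some replicate under it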;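 further: myotubes were challenged with 10 µM simvastatin during compound exposure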
# XiGFP reactiv = reactivates the inactive X chromosome in mouse fibroblasts; 0.055% of 360,000 active; activation, % at 7.58 µM; XiGFP mouse fibroblasts, % GFP-positive cells imaging, 3 d; cells co-treated with 5-aza-dC sensitizer; scaled so ellipticine positive control = 100%;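 active means mean normalized replicate activation at least 10% and every replicate at or above 10%; inconclusive means only one of the two criteria met; inactive means mean below 10% and not all replicates reach 10%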;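 further: 0% = median of on-plate neutral control wells and 100% = ellipticine 6 µM median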
#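 Material: XiGFP fibroblasts, SV40-immortalized; Buffer or medium: DMEM containing 5-aza-dC; Compound dosing: single point; Times: 3 days compound exposure.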
# PglD DTNB = PglD (C. jejuni) enzyme inhibition | AID 602405 | inhibition, % at 12.5 µM | purified PglD enzyme, DTNB colorimetric CoA detection | 0.098% of 360,000 active; in the data active means inhibition above about 16%, passing the limit was not always enough; inconclusive means no clear call, values can overlap the other calls
# Numbers without * were called inactive; ? = inconclusive; . = no result given; ! = not confirmed by another sample.
SMILES,FGF22 binding,E-sel inducer,DENV2 CPE rescue,C2C12 statin,XiGFP reactiv,PglD DTNB
O=[N+]([O-])c1cc(C(F)(F)F)ccc1N1CCN(CCO)CC1,43.1*,7.9,-1.8,.,0.3,.
CN(C)CC(=O)N[C@@H]1CC[C@@H](CCn2cc(CN(C)C)nn2)O[C@@H]1CO,-0.2,-0.5,-0.1,0.8,0.7,-4.3
C[C@H](CO)N1C[C@H](C)[C@H](CN(C)C(=O)c2cnccn2)Oc2cc(C#CCC3CCCC3)ccc2S1(=O)=O,-0.7,-0.3,?,54.1,0.0,-2.1
CN1C(=O)c2cc(NC(=O)c3ccc(F)c(F)c3)ccc2OC[C@H]2O[C@@H](CC(=O)O)CC[C@@H]21,.,0.0,1.4,-2.4,0.0,1.7
CCNC(=O)Nc1ccc2c(c1)C(=O)N(C)[C@@H]1CC[C@@H](CC(=O)NCc3ccc(F)cc3)O[C@H]1CO2,0.0,0.1,1.2,17.0,0.2,62.8
Cc1nn(-c2ccc3ccccc3c2)c(=O)c2ccccc12,43.9*,.,-1.8,.,0.0,-9.9
COc1cc2cc(C[C@H](C)O)oc(=O)c2cc1OC,.,-0.1,.,9.2,0.1,6.1
CN(Cc1ccccc1)CC1CCCN(CCc2ccccc2F)C1 (stereo not given),0.0,.,39.5*,4.3,0.1,-37.1
CCCNC(=O)N1[C@H](CO)[C@H](c2ccccc2)[C@H]1CNC(=O)c1cccc(F)c1,0.2,0.1,-3.7,32.7,0.2,9.2
C[C@H](CO)N1C[C@H](C)[C@H](CN(C)CC2CCCCC2)Oc2ccc(NC(=O)Cn3cnnn3)cc2C1=O,0.1,-0.5,.,-4.2,0.1,6.1
COC(=O)c1ccc(NC(=O)C2C3C=CC(C3)C2C(=O)O)cc1 (stereo not given),-0.2,.,-8.0,1.0,0.1,3.7
CC(C)C#Cc1cnc2c(c1)C(=O)N([C@H](C)CO)C[C@H](C)[C@H](CN(C)C(=O)c1cccnc1)O2,-0.1,0.4,-3.6,6.8,-1.1,7.3
CCN(CC)CC(=O)n1c2c(c3ccccc31)CCCC2,.,.,.,123.9*,.,-4.6
C[C@H]1CN([C@@H](C)CO)C(=O)CCCn2nncc2CO[C@H]1CN(C)S(=O)(=O)c1ccc(Oc2ccccc2)cc1,-0.2,2.9,29.6*!,-2.0,0.2,-1.0
COc1cccc(C#Cc2cnc3c(c2)C(=O)N([C@H](C)CO)C[C@H](C)[C@@H](CN(C)C(=O)C2CCC2)O3)c1,0.0,-0.5,-3.0,20.4,-0.8,3.3
O=C1c2ccccc2-c2onc3ccc(Oc4ccccc4)c1c23,.,.,.,100.2*,.,-0.2
C[C@@H]1CCCCO[C@@H](CN(C)CC2CCCCC2)[C@@H](C)CN([C@@H](C)CO)C(=O)c2cc(NC(=O)Nc3cccc4ccccc34)ccc2O1,1.5*,1.1,7.2,.,-0.6,2.1
CCCC(=O)Nc1ccc2c(c1)C(=O)N(C)[C@H]1CC[C@H](CC(=O)NCCCN(C)C)O[C@H]1CO2,0.0,0.1,48.8*,-1.6,-0.1,2.6
COc1ccc(/C=C/C2=CCN(Cc3ccc(OC)cc3)CC2)cc1,43.2*,.,3.5,.,0.3,.
CCOP(=O)(c1ccccc1)C(O)c1ccc([N+](=O)[O-])cc1 (stereo not given),0.0,0.2,39.4*,-5.7,0.3,0.5
C[C@@H]1CCCCO[C@H](CN(C)C(=O)NC2CCCCC2)[C@H](C)CN([C@@H](C)CO)C(=O)c2cc(NS(=O)(=O)c3ccc(F)cc3)ccc2O1,0.9,.,50.6*,.,-0.1,0.6
COc1cccc(-c2cn(CC[C@@H]3CC[C@H](NC(=O)CC4CC4)[C@@H](CO)O3)nn2)c1,-0.1,0.0,-1.4,7.5,0.1,-35.1
Cc1ccc(S(=O)(=O)N2CCN(c3ccc(C(F)(F)F)cc3[N+](=O)[O-])CC2)cc1,-0.3,-1.2,-11.2,.,0.2,-6.7
CO[C@H]1CN(C)C(=O)c2cc(NC(=O)Nc3cccc(F)c3)ccc2OC[C@H](C)N(C(C)=O)C[C@@H]1C,-0.2,-0.2,2.8,-11.3,0.3,-0.4
C[C@@H]1CN([C@H](C)CO)C(=O)c2cc(Br)cnc2O[C@@H]1CN(C)C(=O)c1ccccc1,0.1,0.1,65.1*!,8.6,0.3,-0.8
SMILES,FGF22 binding,E-sel inducer,DENV2 CPE rescue,C2C12 statin,XiGFP reactiv,PglD DTNB
C[C@@H]1CN([C@@H](C)CO)C(=O)c2cc(NC(=O)CCCCCC(=O)Nc3ccccc3N)ccc2O[C@@H]1CN(C)Cc1ccc2c(c1)OCO2,0.0,.,20.5*,.,0.1,.
CC(C)[C@@H]1CCc2cnnn2COC[C@@H](Cc2ccccc2)NC1=O,.,.,.,.,0.0,.
O=C1C2C(C(=O)N1/N=C/c1ccco1)C1C=CC2C12CC2 (stereo not given),-0.1,.,5.3,-6.1,.,5.2
COc1ccc(NC(=O)Nc2ccc3c(c2)C(=O)N([C@@H](C)CO)C[C@@H](C)[C@H](CN(C)C(=O)Cc2ccccc2)OCCCC[C@H](C)O3)cc1,-0.9,-0.3,-13.7,.,0.1,1.8
CN(C)Cc1cn(CC[C@@H]2CC[C@H](N)[C@H](CO)O2)nn1,-0.1,0.2,-0.8,15.1,-0.1,-2.1
O=c1cc(-c2ccc(O)c(-c3c(O)cc(O)c4c(=O)cc(-c5ccc(O)cc5)oc34)c2)oc2cc(O)cc(O)c12,44.8*,0.0,.,10.0,0.1,-1.3
CCC(CO)Oc1cc(NCc2cccc(O)c2)c2ncn(C(C)C)c2c1 (stereo not given),-0.5,0.3,-6.6,4.1,-0.7,-3.1
C[C@H](NC(=O)C[C@@H]1C[C@H]2c3cc(NS(=O)(=O)c4ccc(F)cc4)ccc3O[C@H]2[C@@H](CO)O1)c1ccccc1,-0.1,0.6,-6.1,2.3,0.0,4.4
C=CCn1c(=O)c2c(nc3n2CC(C)CN3c2cccc(OC)c2)n(C)c1=O (stereo not given),-0.2,3.3,-12.4,120.1*,0.5,-1.7
COc1ccc2c3c([nH]c2c1)[C@@H](CO)N(C)CC31CN(C(=O)C2CC2)C1,0.0,0.7,1.7,.,0.0,.
CCOc1ccccc1N1CCN(C2=C(NS(=O)(=O)c3cccs3)C(=O)c3ccccc3C2=O)CC1,.,.,.,110.3*,.,-2.5
CCC(=O)N1C[C@@H](C)[C@@H](OC)CN(C)C(=O)c2cc(NC(=O)C3CC3)ccc2OC[C@H]1C,0.3,-0.3,-7.2,-0.8,0.1,1.7
C[C@H](CO)N1C[C@H](C)[C@@H](CN(C)Cc2ccc(Oc3ccccc3)cc2)Oc2c(NS(=O)(=O)c3ccc(F)cc3)cccc2C1=O,-0.8,.,39.1*,.,0.3,.
Cc1ccc(NC(=O)C2CCN(S(C)(=O)=O)CC2)cc1Cl,0.1,.,29.2*,-33.1,0.0,5.7
O=C(Nc1nnc(-c2cccs2)o1)c1ccc(S(=O)(=O)N2CCOCC2)cc1,44.4*,.,-1.8,.,0.4,.
